Test results: ChEMBL document CHEMBL4715732, “4-Phenylureido/thioureido-substituted 2,2-dimethylchroman analogs of cromakalim bearing a bulky 'carbamate' moiety at the 6-position as potent inhibitors of glucose-sensitive insulin secretion” (Eur J Med Chem, 2016)
The source made the active and inactive calls. The calls are words filed in the database; no cut-off is given here.

How the values were obtained:
Pancreatic islet [1] = assay: Decrease in cytosolic Ca2+ concentration during sustained phase in Wistar rat pancreatic islets at 10 uM measured up to 30 mins in presence of 2.8 to 20 mM extracellular glucose concentration by Fura-2 dye based fluorescence assay; type: functional, tissue-based; conditions: time min <=30
In short: (§1)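 Single rat pancreatic islet cells were loaded with fura-2 and cytosolic Ca2+ was read as the 340:380 nm fluorescence ratio. Glucose was raised from 2.8 to 20 mM, in medium with or without external calcium. Agent (10 μM) was added afterwards, during the sustained phase.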

Rattus norvegicus [2] = organism: Rattus norvegicus; assay: Activation of ATP-sensitive potassium channel in perifused Wistar rat pancreatic islets assessed as increase in 86Rb outflow at 10 uM measured up to 90 mins by scintillation counting method; conditions: filed as opener, time min <=90
Aorta [3] = assay: Myorelaxant activity in aortic rings isolated from Wistar rat assessed as reduction in 80 mM KCl-induced contractions; type: functional, tissue-based
In short: (§2)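 Endothelium-free rat aorta rings were contracted with 30 mM or 80 mM K+, with 1 or 10 μM glibenclamide present for some 30 mM series. Agent was applied cumulatively. EC50 is the concentration giving 50% relaxation of the KCl-induced contraction, reported as mean ± SEM (n).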

Aorta [4] = assay: Myorelaxant activity in aortic rings isolated from Wistar rat assessed as reduction in 30 mM KCl-induced contractions in presence of 1 uM KATP channel blocker glibenclamide; type: functional, tissue-based; in short: as §2
Rattus norvegicus [5] = organism: Rattus norvegicus; assay: Activation of ATP-sensitive potassium channel in perifused Wistar rat pancreatic islets assessed as increase in [45]Ca efflux at 10 uM measured up to 90 mins in presence of 16.7 mM glucose and absence of extracellular Ca2+ by scintillation counting method; conditions: filed as opener, time min <=90
In short: (§3)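 Rat islets were prelabeled with 45Ca and perifused throughout with 16.7 mM glucose. Basal medium either contained extracellular Ca2+ or was Ca2+-free and enriched with 0.5 mM EGTA. Agent was added at 10 μM, and 45Ca outflow and insulin release were followed. Values are mean ± SEM of 5-6 individual experiments.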

Pancreatic islet [6] = assay: (§4) Inhibition of glucose-induced insulin secretion in Wistar rat pancreatic islets incubated for 90 mins in presence of 16.7 mM glucose by radioimmunological assay; type: functional, tissue-based
In short: (§5)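 Rat pancreatic islets were incubated with 16.7 mM glucose, with test concentrations added to the medium (0.1, 0.5, 1 and 10 μM). Insulin release is given as a percentage of the control (no drug, 16.7 mM glucose), as mean ± SEM with n = number of samples. IC50 is the concentration giving a 50% reduction of the secretory response to glucose.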

[7] = as §4; type: functional, tissue-based; conditions: Pancreatic islet, 1.5 h; in short: as §5
Rattus norvegicus [8] = organism: Rattus norvegicus; assay: Activation of ATP-sensitive potassium channel in perifused Wistar rat pancreatic islets assessed as increase in 86Rb outflow at 10 uM measured up to 90 mins in basal media containing 5.6 mM glucose and glibenclamide by scintillation counting method; conditions: time min <=90
In short: (§6)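 Rat islets were perifused throughout in basal medium with 5.6 mM glucose and extracellular Ca2+, with or without the KATP blocker glibenclamide (10 μM). Test agent was added at 10 μM and 86Rb outflow was followed. Values are mean ± SEM of 6 individual experiments.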

Rattus norvegicus [9] = organism: Rattus norvegicus; assay: Activation of ATP-sensitive potassium channel in perifused Wistar rat pancreatic islets assessed as increase in 45Ca efflux at 10 uM measured up to 90 mins in presence of 2.8 mM glucose and absence of extracellular Ca2+ by scintillation counting method; conditions: filed as opener, time min <=90
In short: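 Perifused rat islets carrying 45Ca were exposed to 2.8 mM glucose in medium with or without extracellular Ca2+. Agent was added at 10 μM and 45Ca outflow was monitored.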

Rattus norvegicus [10] = organism: Rattus norvegicus; assay: Ratio of EC50 for vasorelaxant activity in aortic rings isolated from Wistar rat assessed as reduction in KCl-induced contractions measured after 60 mins in presence of 80 mM KCl by force-displacement transducer to IC50 for inhibition of 16.7 mM glucose-induced insulin secretion in Wistar rat pancreatic islets incubated for 90 mins in presence of glucose by radioimmunological assay; type: functional
Pancreatic islet [11] = assay: Increase in intracellular Ca2+ concentration under deprived extracellular calcium and physiological condition in Wistar rat pancreatic islets at 10 uM measured up to 30 mins in presence of 20 mM extracellular glucose concentration by Fura-2 dye based fluorescence assay; type: functional, tissue-based; conditions: time min <=30; in short: as §1
Rattus norvegicus [12] = organism: Rattus norvegicus; assay: Activation of ATP-sensitive potassium channel in perifused Wistar rat pancreatic islets assessed as increase in 86Rb outflow at 10 uM measured up to 90 mins by scintillation counting method; conditions: filed as opener, time min <=90; in short: as §6
[13] = Residual 16.7 mM glucose-induced insulin secretion in Wistar rat pancreatic islets at 0.5 uM incubated for 90 mins in presence of glucose by radioimmunological assay relative to control; conditions: Pancreatic islet, 1.5 h
Rattus norvegicus [14] = organism: Rattus norvegicus; assay: Activation of ATP-sensitive potassium channel in perifused Wistar rat pancreatic islets assessed as increase in extracellular K+ concentration at 10 uM measured up to 90 mins in presence of 2.8 mM glucose and extracellular Ca2+ by scintillation counting method; conditions: filed as opener, time min <=90
In short: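 Rat islets were perifused in 2.8 mM glucose with extracellular Ca2+. Extracellular K+ was raised from 5 to 50 mM, and 45Ca outflow was measured with or without agent (10 μM) present continuously. Values are mean ± SEM of 10 individual experiments.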

[15] = Residual glucose-induced insulin secretion in Wistar rat pancreatic islets at 0.1 uM incubated for 90 mins in presence of 16.7 mM glucose by radioimmunological assay relative to control; conditions: Pancreatic islet, 1.5 h
Aorta [16] = assay: Myorelaxant activity in aortic rings isolated from Wistar rat assessed as reduction in 30 mM KCl-induced contractions in presence of 10 uM KATP channel blocker glibenclamide; type: functional, tissue-based; in short: as §2
Rattus norvegicus [17] = organism: Rattus norvegicus; assay: Activation of ATP-sensitive potassium channel in perifused Wistar rat pancreatic islets assessed as increase in 86Rb outflow at 10 uM measured up to 90 mins by scintillation counting method; conditions: filed as opener, time min <=90; remark: listed apart in the source
Rattus norvegicus [18] = organism: Rattus norvegicus; assay: Activation of ATP-sensitive potassium channel in perifused Wistar rat pancreatic islets assessed as increase in extracellular K+ concentration at 10 uM measured up to 90 mins in presence of 2.8 mM glucose and absence of extracellular Ca2+ by scintillation counting method; conditions: filed as opener, time min <=90
Aorta [19] = assay: Myorelaxant activity in aortic rings isolated from Wistar rat assessed as reduction in KCl-induced contractions measured after 60 mins in presence of 80 mM KCl by force-displacement transducer; type: functional, tissue-based; in short: as §2
Rattus norvegicus [20] = organism: Rattus norvegicus; assay: Activation of ATP-sensitive potassium channel in perifused Wistar rat pancreatic islets assessed as inhibition of 45Ca outflow at 10 uM measured up to 90 mins in presence of 16.7 mM glucose and extracellular Ca2+ by scintillation counting method; conditions: filed as opener, time min <=90; in short: as §3
[21] = Residual glucose-induced insulin secretion in Wistar rat pancreatic islets at 1 uM incubated for 90 mins in presence of 16.7 mM glucose by radioimmunological assay relative to control; conditions: Pancreatic islet, 1.5 h
[22] = Residual glucose-induced insulin secretion in Wistar rat pancreatic islets at 10 uM incubated for 90 mins in presence of 16.7 mM glucose by radioimmunological assay relative to control; conditions: Pancreatic islet, 1.5 h
Pancreatic islet [23] = assay: Increase in intracellular Ca2+ concentration under deprived extracellular calcium and physiological condition in Wistar rat pancreatic islets at 10 uM measured up to 30 mins in presence of 2.8 mM extracellular glucose concentration by Fura-2 dye based fluorescence assay; type: functional, tissue-based; conditions: time min <=30
In short: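 Fura-2-loaded single rat islet cells were kept at 2.8 mM glucose in medium with or without extracellular calcium. Agent was added at 10 μM and fluorescence intensity was monitored.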

Rattus norvegicus [24] = organism: Rattus norvegicus; assay: Activation of ATP-sensitive potassium channel in perifused Wistar rat pancreatic islets assessed as inhibition of insulin secretion at 10 uM measured up to 90 mins in presence of 16.7 mM glucose by scintillation counting method; conditions: filed as opener, time min <=90; in short: as §3

CC(C)(C)OC(=O)Nc1ccc2c(c1)C(NC(=O)Nc1cccc(C#N)c1)CC(C)(C)O2 (racemic)
Activity (Pancreatic islet [1]): Active
Activity (Rattus norvegicus [2]): Active
EC50 (Aorta [3]): 12.2 µM
EC50 (Aorta [4]): 11.6 µM
Activity (Rattus norvegicus [5]): Active
inhibition (Pancreatic islet [6]): Dose-dependent effect
IC50 [7]: 0.24 µM
Activity (Rattus norvegicus [8]): inactive
Activity (Rattus norvegicus [9]): Active
Ratio (Rattus norvegicus [10]): 44
Activity (Pancreatic islet [11]): Active
Activity (Rattus norvegicus [12]): Active
residual insulin secretion at 0.5 µM [13]: 28.6%
Activity (Rattus norvegicus [14]): Active
residual insulin secretion at 0.1 µM [15]: 82%
EC50 (Aorta [16]): 9.4 µM
Activity (Rattus norvegicus [17]): Active
Activity (Rattus norvegicus [18]): Active
Activity (Aorta [19]): Dose-dependent effect
EC50 (Aorta [19]; 1 h, in the assay text read “30 mM KCl” for “80 mM KCl”): 10.5 µM
Activity (Rattus norvegicus [20]): Active
residual insulin secretion at 1 µM [21]: 15.6%
residual insulin secretion at 10 µM [22]: 7.4%
Activity (Pancreatic islet [23]): Active
Activity (Rattus norvegicus [24]): Active
